Source: PubChem BioAssay (several laboratories)
Shown are actives, neighbours in structure and some others; about 1.4% of the full set was active somewhere.
TNAP inh no acc – inhibitors of human TNAP without phosphate acceptor; inhibition, % at 20 µM; purified TNAP, CDP-star luminescence, 30 min; actives 0.26% (n = 200,000); AID 1012;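 active = tissue-nonspecific alkaline phosphatase inhibition above about 50% at 20 µM in the single-dose screen, limit read from the data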
CHT allo act – allosterically activates the human high affinity choline transporter; CHT-expressing cells, membrane potential dye, choline EC20; active compounds read high; LV-AA mutant CHT in HEK293 cells; B-score at 10 µM; actives 0.49% (n = 310,000); AID 488977;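 active = initial fluorescence not abnormally high and integrated response B-score, plate-corrected, over 3 SD above library mean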
CHT inh – inhibits the human high affinity choline transporter; actives 0.86% (n = 310,000); Q9GZV3; B-score at 10 µM; CHT-expressing cells, membrane potential dye, choline response; active compounds read low;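 active = B-score over 3 SD under the library average, and starting fluorescence ratio not unusually high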;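 note: choline stimulus applied at its EC90 after an EC20 pre-addition; B-score computed on integrated fluorescence ratio after choline addition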
TNAP act hi DEA – increases human TNAP activity under high phosphate acceptor concentration. 200,000 tested, under 10 active. activation factor at 20 µM. P05186. purified TNAP, CDP-star luminescence, 1 M DEA, 30 min; active compounds read high; 0 = EDTA background, 1 = DMSO-only activity;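 active = activation factor at least 2 at 20 µM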
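Test system – human TNAP · Doses – 20 µM single point · Incubation – 30 min, room temperature · Signal – luminescent substrate turnover signal · Read-out basis – activation factor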
ABCB6 inh MLPCN – blocks the human ABCB6 transporter; Q9NP58; K562-ABCB6 porphyrin accumulation, flow cytometry, 1 h; active compounds read low; fluorescence ratio to DMSO, % at 10 µM; actives 0.19% (n = 360,000); AID 602162;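 active = fluorescence ratio to DMSO below 75%, the collection mean minus 3 SD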;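 note: signal is porphyrin accumulated inside mitochondria; lower ratio means ABCB6 inhibition with less porphyrin fluorescence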
Target sequence (Q9NP58 whole entry, looked up): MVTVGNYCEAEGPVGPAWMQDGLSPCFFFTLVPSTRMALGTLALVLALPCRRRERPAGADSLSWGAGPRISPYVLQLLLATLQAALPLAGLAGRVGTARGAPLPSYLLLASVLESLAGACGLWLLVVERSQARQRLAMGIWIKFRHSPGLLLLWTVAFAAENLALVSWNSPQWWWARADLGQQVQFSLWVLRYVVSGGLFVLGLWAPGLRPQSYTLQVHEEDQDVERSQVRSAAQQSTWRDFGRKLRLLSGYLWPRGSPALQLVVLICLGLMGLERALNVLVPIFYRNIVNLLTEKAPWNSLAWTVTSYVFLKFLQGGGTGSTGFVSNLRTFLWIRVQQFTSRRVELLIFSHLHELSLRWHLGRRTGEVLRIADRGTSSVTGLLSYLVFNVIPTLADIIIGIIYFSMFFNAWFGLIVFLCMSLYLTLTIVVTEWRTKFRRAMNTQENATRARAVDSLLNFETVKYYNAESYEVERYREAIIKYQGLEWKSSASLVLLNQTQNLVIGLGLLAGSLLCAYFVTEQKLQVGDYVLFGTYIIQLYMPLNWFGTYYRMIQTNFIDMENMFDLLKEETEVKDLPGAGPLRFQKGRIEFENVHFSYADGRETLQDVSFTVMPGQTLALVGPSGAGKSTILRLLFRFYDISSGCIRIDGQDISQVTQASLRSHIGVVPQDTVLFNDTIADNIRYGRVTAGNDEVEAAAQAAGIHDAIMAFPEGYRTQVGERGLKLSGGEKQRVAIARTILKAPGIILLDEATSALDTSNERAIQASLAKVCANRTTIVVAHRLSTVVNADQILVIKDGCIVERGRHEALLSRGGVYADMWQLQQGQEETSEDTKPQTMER
TNAP inh hi DEA – TNAP (human) inhibition, high acceptor; P05186; purified TNAP, CDP-star luminescence, 1 M DEA; inhibition, % at 20 µM; actives 0.03% (n = 200,000);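 active = over 50% inhibition of tissue-nonspecific alkaline phosphatase at 20 µM in the single-dose screen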
Large screens that a line does not name were inactive; ! = not active in a repeat.

COc1ccccc1C1=NOC(COc2ccc3c(C)cc(=O)oc3c2)C1 (configuration not stated)	CHT inh -8.47 (no result: TNAP inh no acc, TNAP act hi DEA, TNAP inh hi DEA)
Cc1ccc2cc(F)c(F)c(F)c2n1	none (no result: TNAP inh no acc, CHT allo act, CHT inh, TNAP act hi DEA, TNAP inh hi DEA)
Cc1c(C(=O)Nc2ccc(Oc3ccccc3)cc2)sc2nc3n(c(=O)c12)CCC3	none
Cc1ccc(-n2nnnc2SCC(=O)NNC(=O)c2ccc([N+](=O)[O-])cc2)cc1	none
COc1ccc(-c2[nH]ncc2CN2CCC(C(=O)N3CCOCC3)CC2)c(F)c1	TNAP inh no acc 68
O=C(N/N=C/c1ccc(O)cc1)c1cc(-c2ccc3c(c2)OCO3)n[nH]1	TNAP inh no acc 91.0
Cc1ccc(S(=O)(=O)Cc2cc(F)c([N+](=O)[O-])cc2[N+](=O)[O-])cc1	CHT inh -6.4 (no result: TNAP inh no acc, TNAP act hi DEA, TNAP inh hi DEA)
Nc1nc2ccccc2n1CCOc1ccccc1Cl	CHT inh -13.9
CN1C(=S)N(c2cccnc2)C(=O)/C1=C\c1ccc(N(C)C)cc1	TNAP inh no acc 51.7 (no result: CHT allo act, CHT inh)
O=C(CCl)N1N=C(c2ccco2)CC1c1ccco1 (configuration not stated)	none (no result: TNAP inh no acc, TNAP act hi DEA, TNAP inh hi DEA)
O=C(C1CCN(Cc2cn[nH]c2-c2ccc(F)cc2F)CC1)N1CCOCC1	TNAP inh no acc 51
CCCn1c(SCC(=O)c2cc(C)n(-c3cc(C)on3)c2C)n[nH]c1=O	none (no result: TNAP inh no acc, CHT allo act, CHT inh, TNAP act hi DEA, TNAP inh hi DEA)
CC(=O)N/C(=C\c1ccc2c(c1)OCO2)C(=O)NC(C(=O)O)c1ccccc1 (configuration not stated)	none (no result: TNAP inh no acc, TNAP act hi DEA, TNAP inh hi DEA)
CCCCCCOC(=O)C[N+](C)(C)CCOC1CC2CCC1(C)C2(C)C (configuration not stated)	CHT allo act 8.5
CN=c1scc(-c2ccc(F)cc2)n1/N=C/c1ccc(O)c(O)c1	TNAP inh no acc 70 (no result: CHT allo act, CHT inh)
O=c1cc(-c2ccc(O)c(O)c2)oc2c(C3O[C@H](CO)[C@@H](O)[C@H](O)[C@H]3O)c(O)cc(O)c12 (some centres not stated)	TNAP inh no acc 52.8
Cc1cc2[nH]c(=O)c(=O)[nH]c2cc1S(=O)(=O)Nc1cccc(F)c1	none (no result: TNAP inh no acc, TNAP act hi DEA, TNAP inh hi DEA)
O=C(Nc1nc2ccccc2n1CCOc1ccccc1)c1ccco1	none
Nc1nc2ccccc2n1CCOc1ccc(Cl)cc1	none (no result: TNAP inh no acc, TNAP act hi DEA, TNAP inh hi DEA)
CCN(Cc1ccncc1)Cc1cn[nH]c1-c1ccc(OC)cc1F	TNAP inh no acc 55
CC1=NN(c2ccccc2)C(=O)/C1=C/C=C/C=C/N(C)C	TNAP inh hi DEA 55
COc1ccc(OC)c(C(=O)CSc2nc3ncccc3[nH]2)c1	TNAP inh no acc 63
O=C(O)CC(NC(=O)C1CCCCC1)c1ccc(OC2CCCC2)cc1 (configuration not stated)	none
CCOc1ccc(C(C)=O)cc1CSc1nc2nc(C)cc(C)n2n1	none
NC(CCCCc1ccccc1)c1cccc2ccccc12 (configuration not stated)	CHT allo act 11 (no result: TNAP inh no acc, TNAP act hi DEA, ABCB6 inh MLPCN, TNAP inh hi DEA)
CC(=O)N/C(=C/c1ccc2c(c1)OCO2)C(=O)NCc1ccccc1	TNAP inh no acc 67
O=C1CCCC2=C1C(c1ccncc1)n1c(nc3ccccc31)N2 (configuration not stated)	none
CN(C)S(=O)(=O)c1cccc(NC(=O)COC(=O)c2ccc3ccccc3n2)c1	none (no result: TNAP inh no acc, CHT allo act, CHT inh, TNAP act hi DEA, TNAP inh hi DEA)
Cc1ccc(C2NCCS2)cc1 (configuration not stated)	TNAP inh no acc 63
O=C(NC(c1ccc(Cl)cc1)c1ccsc1)C1CCN(Cc2ccc(Oc3ccccc3)cc2)CC1 (configuration not stated)	none (no result: TNAP inh no acc, CHT allo act, CHT inh, TNAP act hi DEA, TNAP inh hi DEA)
COc1ccccc1-c1nc(NC(C)=O)n[nH]1	TNAP inh no acc 93 (no result: ABCB6 inh MLPCN)
COc1ccc(OC)c(C(C)NC(=O)Nc2cccc(C(C)=O)c2)c1 (configuration not stated)	none
COc1ccc(-n2nnnc2SCC(N)=O)cc1	none
Cc1ccc(NC(=O)C2CCN(S(=O)(=O)c3c(C)n[nH]c3C)CC2)nc1	TNAP inh no acc 55
N#CC1=C(N)SC(N)=C(C#N)C1CCc1ccccc1	CHT inh -6.1
CCOC(=O)Cn1cnc2c(cnn2-c2ccc(Cl)cc2)c1=O	none
O=C(COC(=O)c1ccc2ccccc2n1)Nc1cccc(S(=O)(=O)NC2=NCCCCC2)c1	TNAP act hi DEA 2
O=C(Nc1cccc(N=Cc2cc(Cl)cc(Br)c2O)c1)c1ccco1	CHT inh -7.12
Cc1ccc(COC(=O)c2cc([N+](=O)[O-])ccc2N2CCOCC2)cc1	CHT allo act 6.42 (no result: TNAP inh no acc, TNAP act hi DEA, TNAP inh hi DEA)
CCn1c(SCc2nc(-c3cccs3)no2)nnc1-c1c[nH]c2ccccc12	none
NC(=O)c1ccc(-n2nnnc2SCC(=O)c2ccc(O)c(O)c2)cc1	TNAP inh no acc 82.4
CCOc1cc(C(c2c(C)[nH][nH]c2=O)c2c(C)[nH][nH]c2=O)ccc1OS(=O)(=O)c1ccc(C)cc1	TNAP inh hi DEA 52
COCCCNC1=C(Cl)C(=O)c2ccccc2C1=O	none (no result: TNAP inh no acc, TNAP act hi DEA, TNAP inh hi DEA)
O=C(Nc1ccc(F)cc1F)c1ccco1	none
O=C(CSc1nc2ccccc2[nH]1)NCc1ccc(F)cc1	none
Cc1cc(Br)ccc1NC(=O)CN(C)C(=O)CSCc1ccccc1	none (no result: TNAP inh no acc, TNAP act hi DEA, TNAP inh hi DEA)
COc1ccc2[nH]c(=O)c(CN(C(=O)c3cccnc3)c3ccccc3C)cc2c1	none (no result: TNAP inh no acc, TNAP act hi DEA, TNAP inh hi DEA)
O=C(NNC(=S)Nc1ccc(F)cc1)c1cccc([N+](=O)[O-])c1	none (no result: TNAP inh no acc, TNAP act hi DEA, TNAP inh hi DEA)
CCOC(=O)C1C(=O)Nc2nc3ccccc3n2C1C(C)C (configuration not stated)	TNAP inh no acc 91.7
O=C(CSc1n[nH]c(-c2ccccc2Br)n1)NC(=O)NCc1ccco1	TNAP inh no acc 82
CC12CCC(C(=O)Nc3nc4ccc(Br)cc4s3)(OC1=O)C2(C)C (configuration not stated)	none
COc1ccc(Cc2c3cc(OC)c(OC)cc3cc[n+]2C)cc1OC	CHT allo act 12 (no result: TNAP inh no acc, TNAP act hi DEA, TNAP inh hi DEA)
c1ccc(-c2n[nH]c3ccccc23)cc1	TNAP inh no acc 90
CN1CCN(S(=O)(=O)c2ccc(NC(=O)c3ccc(Br)o3)cc2)CC1	none
O=C(CN1C(=O)c2cccc3cccc(c23)C1=O)N1CCCCCC1	ABCB6 inh MLPCN 63
COC(=O)C(Cc1ccccc1)OS(N)(=O)=O (configuration not stated)	none (no result: TNAP inh no acc, TNAP act hi DEA, TNAP inh hi DEA)
O=C(O)c1cccc(N/N=C(\N=Nc2ccccc2)c2ccccc2)c1	CHT inh -6.4 (no result: TNAP inh no acc, TNAP act hi DEA, TNAP inh hi DEA)
CCN(CC(=O)NCc1cccs1)C(=O)c1cccc(S(=O)(=O)N2CC(C)OC(C)C2)c1 (configuration not stated)	none (no result: TNAP inh no acc, CHT allo act, CHT inh, TNAP act hi DEA, TNAP inh hi DEA)
OCc1cc(C(O)CNCCCCCCOCCCCc2ccccc2)ccc1O (configuration not stated)	CHT inh -5.8!
CCCCCCCCCCCCCCC(O)C[N+](C)(CCO)CCO (configuration not stated)	none (no result: TNAP inh no acc, CHT allo act, CHT inh, TNAP act hi DEA, TNAP inh hi DEA)
